According to ChEMBL document CHEMBL1134636, “Structure-activity studies on nociceptin analogues: ORL1 receptor binding and biological activity of cyclic disulfide-containing analogues of nociceptin peptides” (J Med Chem, 2001):
Peptide text beside a SMILES is read from it.

Tests used:
[1] = biological target: T1, Nociceptin receptor (Homo sapiens, UniProt P41146); assay: Efficacy for human ORL1 receptor expressing HEK293 cell membrane; format: functional, cell-based
Method in brief: (§1)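 Membranes from HEK-293 cells expressing human ORL1 (10 μg) were incubated for 30 min at 24 °C with peptides (0.01 nM to 10 μM) in 20 mM HEPES pH 7.4 with 100 mM NaCl, 10 mM MgCl₂, 1 mM EDTA, 5 μM GDP and 400 pM [³⁵S]GTPγS. Binding was read with WGA-coated SPA beads.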

[2] = biological target: T1, Nociceptin receptor; assay: Efficacy for human ORL1 receptor expressing HEK293 cells; format: functional, cell-based; method in brief: as §1
[3] = biological target: T1, Nociceptin receptor; assay: Displacement of [3H]NC from human ORL1 receptor expressing HEK293 cell membrane; format: cell membranes

T1 sequence (P41146 whole entry): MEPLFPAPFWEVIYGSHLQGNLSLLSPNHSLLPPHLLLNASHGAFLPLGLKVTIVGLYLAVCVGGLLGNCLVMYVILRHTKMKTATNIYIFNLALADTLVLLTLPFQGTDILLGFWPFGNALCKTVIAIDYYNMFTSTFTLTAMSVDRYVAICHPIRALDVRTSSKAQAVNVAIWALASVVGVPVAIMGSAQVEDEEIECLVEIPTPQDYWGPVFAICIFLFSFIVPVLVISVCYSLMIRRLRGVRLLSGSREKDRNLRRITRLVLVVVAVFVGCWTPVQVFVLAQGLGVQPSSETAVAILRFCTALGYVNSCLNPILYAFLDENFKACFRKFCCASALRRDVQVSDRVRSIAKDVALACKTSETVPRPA

SMILES: C[C@H](NC(=O)CNC(=O)[C@@H](NC(=O)[C@H](Cc1ccccc1)NC(=O)CNC(=O)CNC(=O)[C@H](Cc1ccccc1)NC(=O)[C@@H](N)CS)[C@@H](C)O)C(=O)N[C@@H](CCCN=C(N)N)C(=O)N[C@@H](CCCCN)C(=O)N[C@@H](CS)C(=O)N[C@@H](C)C(=O)N[C@@H](CCCN=C(N)N)C(=O)N[C@@H](CCCCN)C(N)=O (H-CFGGFTGARKCARK-NH2)
- Emax [1]: 59%

SMILES: C[C@@H]1NC(=O)[C@H](CO)NC(=O)[C@H](CCCCN)NC(=O)[C@H](CCCNC(=N)N)NC(=O)[C@@H](NC(=O)CNC(=O)[C@@H](NC(=O)[C@H](Cc2ccccc2)NC(=O)CNC(=O)CNC(=O)[C@@H](N)Cc2ccccc2)[C@@H](C)O)CSSC[C@@H](C(N)=O)NC(=O)[C@H](CCCCN)NC(=O)[C@H](CCCNC(=N)N)NC1=O (HELM PEPTIDE1{F.G.G.F.T.G.C.R.K.S.A.R.K.C.[am]}$PEPTIDE1,PEPTIDE1,7:R3-14:R3$$$V2.0)
- EC50 [2]: 25 nM
- IC50 [3]: 4.97 nM

SMILES: C[C@@H]1NC(=O)CNC(=O)[C@H]([C@@H](C)O)NC(=O)[C@H](Cc2ccccc2)NC(=O)CNC(=O)CNC(=O)[C@H](Cc2ccccc2)NC(=O)[C@@H](N)CSSC[C@@H](C(=O)N[C@@H](CCCNC(=N)N)C(=O)N[C@@H](CCCCN)C(N)=O)NC(=O)[C@H](CO)NC(=O)[C@H](CCCCN)NC(=O)[C@H](CCCNC(=N)N)NC1=O (HELM PEPTIDE1{C.F.G.G.F.T.G.A.R.K.S.C.R.K.[am]}$PEPTIDE1,PEPTIDE1,1:R3-12:R3$$$V2.0)
- EC50 [2]: 439 nM
- IC50 [3]: 387 nM

SMILES: C[C@H](NC(=O)[C@H](CO)NC(=O)[C@H](CCCCN)NC(=O)[C@H](CCCNC(=N)N)NC(=O)[C@H](CS)NC(=O)CNC(=O)[C@@H](NC(=O)[C@H](Cc1ccccc1)NC(=O)CNC(=O)CNC(=O)[C@@H](N)Cc1ccccc1)[C@@H](C)O)C(=O)N[C@@H](CCCNC(=N)N)C(=O)N[C@@H](CCCCN)C(=O)N[C@@H](CS)C(N)=O (H-FGGFTGCRKSARKC-NH2)
- EC50 [2]: 22.3 nM
- IC50 [3]: 37.2 nM

SMILES: C[C@H](NC(=O)CNC(=O)[C@@H](NC(=O)[C@H](Cc1ccccc1)NC(=O)CNC(=O)CNC(=O)[C@@H](N)Cc1ccccc1)[C@@H](C)O)C(=O)N[C@@H](CCCNC(=N)N)C(=O)N[C@@H](CCCCN)C(=O)N[C@@H](CS)C(=O)N[C@@H](C)C(=O)N[C@@H](CCCNC(=N)N)C(=O)N[C@@H](CCCCN)C(=O)N[C@@H](CS)C(N)=O (H-FGGFTGARKCARKC-NH2)
- EC50 [2]: 3.9 nM
- IC50 [3]: 0.471 nM

SMILES: C[C@@H](O)[C@H](NC(=O)[C@H](Cc1ccccc1)NC(=O)CNC(=O)CNC(=O)[C@@H](N)Cc1ccccc1)C(=O)NCC(=O)N[C@H]1CSSC[C@@H](C(=O)N[C@@H](CCCN=C(N)N)C(=O)N[C@@H](CCCCN)C(N)=O)NC(=O)[C@H](CO)NC(=O)[C@H](CCCCN)NC(=O)[C@H](CCCN=C(N)N)NC1=O (HELM PEPTIDE1{F.G.G.F.T.G.C.R.K.S.C.R.K.[am]}$PEPTIDE1,PEPTIDE1,7:R3-11:R3$$$V2.0)
- EC50 [2]: 156 nM
- Emax [1]: 120%
- IC50 [3]: 3.04 nM

SMILES: C[C@H](NC(=O)[C@H](CO)NC(=O)[C@H](CCCCN)NC(=O)[C@H](CCCN=C(N)N)NC(=O)[C@H](C)NC(=O)[C@H](CS)NC(=O)[C@@H](NC(=O)[C@H](Cc1ccccc1)NC(=O)CNC(=O)CNC(=O)[C@H](Cc1ccccc1)NC(=O)[C@@H](N)CS)[C@@H](C)O)C(=O)N[C@@H](CCCN=C(N)N)C(=O)N[C@@H](CCCCN)C(N)=O (H-CFGGFTCARKSARK-NH2)
- Emax [1]: 12%

SMILES: C[C@H](NC(=O)CNC(=O)[C@@H](NC(=O)[C@H](Cc1ccccc1)NC(=O)CNC(=O)CNC(=O)[C@@H](N)Cc1ccccc1)[C@@H](C)O)C(=O)N[C@@H](CCCN=C(N)N)C(=O)N[C@@H](CCCCN)C(=O)N[C@@H](CS)C(=O)N[C@@H](C)C(=O)N[C@@H](CCCN=C(N)N)C(=O)N[C@@H](CCCCN)C(=O)N[C@@H](CS)C(N)=O (H-FGGFTGARKCARKC-NH2)
- Emax [1]: 105%

SMILES: C[C@H](NC(=O)[C@H](CS)NC(=O)[C@H](CCCCN)NC(=O)[C@H](CCCN=C(N)N)NC(=O)[C@H](C)NC(=O)[C@H](CS)NC(=O)[C@@H](NC(=O)[C@H](Cc1ccccc1)NC(=O)CNC(=O)CNC(=O)[C@@H](N)Cc1ccccc1)[C@@H](C)O)C(=O)N[C@@H](CCCN=C(N)N)C(=O)N[C@@H](CCCCN)C(N)=O (H-FGGFTCARKCARK-NH2)
- EC50 [2]: 29.7 nM
- Emax [1]: 94%
- IC50 [3]: 3.03 nM

SMILES: C[C@H](NC(=O)[C@H](CO)NC(=O)[C@H](CCCCN)NC(=O)[C@H](CCCNC(=N)N)NC(=O)[C@@H]1CSSC[C@H](N)C(=O)N[C@@H](Cc2ccccc2)C(=O)NCC(=O)NCC(=O)N[C@@H](Cc2ccccc2)C(=O)N[C@@H]([C@@H](C)O)C(=O)NCC(=O)N1)C(=O)N[C@@H](CCCNC(=N)N)C(=O)N[C@@H](CCCCN)C(N)=O (HELM PEPTIDE1{C.F.G.G.F.T.G.C.R.K.S.A.R.K.[am]}$PEPTIDE1,PEPTIDE1,1:R3-8:R3$$$V2.0)
- EC50 [2]: > 10000 nM
- IC50 [3]: 874 nM

SMILES: C[C@@H]1NC(=O)CNC(=O)[C@H]([C@@H](C)O)NC(=O)[C@H](Cc2ccccc2)NC(=O)CNC(=O)CNC(=O)[C@H](Cc2ccccc2)NC(=O)[C@@H](N)CSSC[C@@H](C(=O)N[C@@H](C)C(=O)N[C@@H](CCCN=C(N)N)C(=O)N[C@@H](CCCCN)C(N)=O)NC(=O)[C@H](CCCCN)NC(=O)[C@H](CCCN=C(N)N)NC1=O (HELM PEPTIDE1{C.F.G.G.F.T.G.A.R.K.C.A.R.K.[am]}$PEPTIDE1,PEPTIDE1,1:R3-11:R3$$$V2.0)
- Emax [1]: 81%

SMILES: CC(C)C[C@H](NC(=O)[C@H](CCCCN)NC(=O)[C@H](CCCN=C(N)N)NC(=O)[C@H](C)NC(=O)[C@H](CO)NC(=O)[C@H](CCCCN)NC(=O)[C@H](CCCN=C(N)N)NC(=O)[C@H](C)NC(=O)CNC(=O)[C@@H](NC(=O)[C@H](Cc1ccccc1)NC(=O)CNC(=O)CNC(=O)[C@@H](N)Cc1ccccc1)[C@@H](C)O)C(N)=O (H-FGGFTGARKSARKL-NH2)
- EC50 [2]: 1.97 nM
- Emax [1]: 105%
- IC50 [3]: 0.52 nM

SMILES: C[C@H](NC(=O)[C@H](CO)NC(=O)[C@H](CCCCN)NC(=O)[C@H](CCCN=C(N)N)NC(=O)[C@H](C)NC(=O)[C@@H]1CSSC[C@H](N)C(=O)N[C@@H](Cc2ccccc2)C(=O)NCC(=O)NCC(=O)N[C@@H](Cc2ccccc2)C(=O)N[C@@H]([C@@H](C)O)C(=O)N1)C(=O)N[C@@H](CCCN=C(N)N)C(=O)N[C@@H](CCCCN)C(N)=O (HELM PEPTIDE1{C.F.G.G.F.T.C.A.R.K.S.A.R.K.[am]}$PEPTIDE1,PEPTIDE1,1:R3-7:R3$$$V2.0)
- Emax [1]: 18%

SMILES: C[C@@H](O)[C@H](NC(=O)[C@H](Cc1ccccc1)NC(=O)CNC(=O)CNC(=O)[C@@H](N)Cc1ccccc1)C(=O)NCC(=O)N[C@@H](CS)C(=O)N[C@@H](CCCN=C(N)N)C(=O)N[C@@H](CCCCN)C(=O)N[C@@H](CO)C(=O)N[C@@H](CS)C(=O)N[C@@H](CCCN=C(N)N)C(=O)N[C@@H](CCCCN)C(N)=O (H-FGGFTGCRKSCRK-NH2)
- EC50 [2]: 26.3 nM
- Emax [1]: 99%
- IC50 [3]: 8.7 nM

SMILES: C[C@@H]1NC(=O)[C@H](CO)NC(=O)[C@H](CCCCN)NC(=O)[C@H](CCCN=C(N)N)NC(=O)[C@@H](NC(=O)CNC(=O)[C@@H](NC(=O)[C@H](Cc2ccccc2)NC(=O)CNC(=O)CNC(=O)[C@@H](N)Cc2ccccc2)[C@@H](C)O)CSSC[C@@H](C(N)=O)NC(=O)[C@H](CCCCN)NC(=O)[C@H](CCCN=C(N)N)NC1=O (HELM PEPTIDE1{F.G.G.F.T.G.C.R.K.S.A.R.K.C.[am]}$PEPTIDE1,PEPTIDE1,7:R3-14:R3$$$V2.0)
- Emax [1]: 95%

SMILES: C[C@H](NC(=O)CNC(=O)[C@@H](NC(=O)[C@H](Cc1ccccc1)NC(=O)CNC(=O)CNC(=O)[C@H](Cc1ccccc1)NC(=O)[C@@H](N)CS)[C@@H](C)O)C(=O)N[C@@H](CCCNC(=N)N)C(=O)N[C@@H](CCCCN)C(=O)N[C@@H](CO)C(=O)N[C@@H](CS)C(=O)N[C@@H](CCCNC(=N)N)C(=O)N[C@@H](CCCCN)C(N)=O (H-CFGGFTGARKSCRK-NH2)
- EC50 ([2]; hek293): 286 nM
- IC50 ([3]; hek293): 1290 nM

SMILES: C[C@H](NC(=O)CNC(=O)[C@@H](NC(=O)[C@H](Cc1ccccc1)NC(=O)CNC(=O)CNC(=O)[C@@H](N)Cc1ccccc1)[C@@H](C)O)C(=O)N[C@@H](CCCN=C(N)N)C(=O)N[C@@H](CCCCN)C(=O)N[C@H]1CSSC[C@@H](C(N)=O)NC(=O)[C@H](CCCCN)NC(=O)[C@H](CCCN=C(N)N)NC(=O)[C@H](C)NC1=O (HELM PEPTIDE1{F.G.G.F.T.G.A.R.K.C.A.R.K.C.[am]}$PEPTIDE1,PEPTIDE1,10:R3-14:R3$$$V2.0)
- Emax [1]: 99%

SMILES: C[C@H](NC(=O)[C@H](CO)NC(=O)[C@H](CCCCN)NC(=O)[C@H](CCCN=C(N)N)NC(=O)[C@H](CS)NC(=O)CNC(=O)[C@@H](NC(=O)[C@H](Cc1ccccc1)NC(=O)CNC(=O)CNC(=O)[C@@H](N)Cc1ccccc1)[C@@H](C)O)C(=O)N[C@@H](CCCN=C(N)N)C(=O)N[C@@H](CCCCN)C(=O)N[C@@H](CS)C(N)=O (H-FGGFTGCRKSARKC-NH2)
- Emax [1]: 101%

SMILES: C[C@H](NC(=O)CNC(=O)[C@@H](NC(=O)[C@H](Cc1ccccc1)NC(=O)CNC(=O)CNC(=O)[C@@H](N)Cc1ccccc1)[C@@H](C)O)C(=O)N[C@@H](CCCNC(=N)N)C(=O)N[C@@H](CCCCN)C(=O)N[C@H]1CSSC[C@@H](C(N)=O)NC(=O)[C@H](CCCCN)NC(=O)[C@H](CCCNC(=N)N)NC(=O)[C@H](C)NC1=O (HELM PEPTIDE1{F.G.G.F.T.G.A.R.K.C.A.R.K.C.[am]}$PEPTIDE1,PEPTIDE1,10:R3-14:R3$$$V2.0)
- EC50 [2]: 4.37 nM
- IC50 [3]: 0.122 nM

SMILES: C[C@H](NC(=O)[C@H](CO)NC(=O)[C@H](CCCCN)NC(=O)[C@H](CCCNC(=N)N)NC(=O)[C@H](CS)NC(=O)CNC(=O)[C@@H](NC(=O)[C@H](Cc1ccccc1)NC(=O)CNC(=O)CNC(=O)[C@H](Cc1ccccc1)NC(=O)[C@@H](N)CS)[C@@H](C)O)C(=O)N[C@@H](CCCNC(=N)N)C(=O)N[C@@H](CCCCN)C(N)=O (H-CFGGFTGCRKSARK-NH2)
- EC50 ([2]; hek293): > 10000 nM
- IC50 ([3]; hek293): 2710 nM
